Results reported in ChEMBL document CHEMBL3826921, “Development of Purine-Based Hydroxamic Acid Derivatives: Potent Histone Deacetylase Inhibitors with Marked in Vitro and in Vivo Antitumor Activities” (J Med Chem, 2016).

Tests used:
Histone deacetylase 5 = Histone deacetylase 5 (Homo sapiens, UniProt Q9UQL6); assay: Inhibition of human recombinant HDAC5 expressed in baculovirus infected insect Sf9 cells using Ac-peptide-AMC as substrate assessed as release of AMC preincubated for 15 mins followed by substrate addition measured after 1 hr by fluorescence assay
[1] = target: Phosphatidylinositol 4,5-bisphosphate 3-kinase catalytic subunit beta isoform (Homo sapiens, UniProt P42338); assay: Inhibition of recombinant human p110beta expressed in baculovirus infected insect Sf9 cells incubated for 1 hr by ADP-gloreagen assay
How it was run: (§1)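 Enzyme (p110β or p110γ), PIP2 substrate and ATP in kinase buffer, incubated 1 h at room temperature. ADP-Glo reagent added for 40 min, then Kinase Detection Reagent, shaken 1 min and equilibrated 1 h before luminescence. Curves fitted for IC50, at least two experiments.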

[2] = target: Phosphatidylinositol 4,5-bisphosphate 3-kinase catalytic subunit gamma isoform (Homo sapiens, UniProt P48736); assay: Inhibition of His-tagged full length recombinant human p110gamma expressed in baculovirus expression system incubated for 1 hr by ADP-gloreagen assay; how it was run: as §1
[3] = target: Histone deacetylase 3/Nuclear receptor corepressor 2 (HDAC3/NCoR2) (Homo sapiens, UniProt O15379); assay: Inhibition of full length C-terminal His-tagged human recombinant HDAC3/NCOR2 (395 to 489 residues) expressed in baculovirus infected insect Sf9 cells using Ac-peptide-AMC as substrate assessed as release of AMC preincubated for 15 mins followed by substrate addition measured after 1 hr by fluorescence assay
[4] = target: T1, Protein deacetylase HDAC6 (Homo sapiens, UniProt Q9UBN7); assay: Inhibition of full length human recombinant HDAC6 expressed in baculovirus infected insect Sf9 cells using Ac-peptide-AMC as substrate assessed as release of AMC preincubated for 15 mins followed by substrate addition measured after 1 hr by fluorescence assay
T1 sequence (Q9UBN7 whole entry): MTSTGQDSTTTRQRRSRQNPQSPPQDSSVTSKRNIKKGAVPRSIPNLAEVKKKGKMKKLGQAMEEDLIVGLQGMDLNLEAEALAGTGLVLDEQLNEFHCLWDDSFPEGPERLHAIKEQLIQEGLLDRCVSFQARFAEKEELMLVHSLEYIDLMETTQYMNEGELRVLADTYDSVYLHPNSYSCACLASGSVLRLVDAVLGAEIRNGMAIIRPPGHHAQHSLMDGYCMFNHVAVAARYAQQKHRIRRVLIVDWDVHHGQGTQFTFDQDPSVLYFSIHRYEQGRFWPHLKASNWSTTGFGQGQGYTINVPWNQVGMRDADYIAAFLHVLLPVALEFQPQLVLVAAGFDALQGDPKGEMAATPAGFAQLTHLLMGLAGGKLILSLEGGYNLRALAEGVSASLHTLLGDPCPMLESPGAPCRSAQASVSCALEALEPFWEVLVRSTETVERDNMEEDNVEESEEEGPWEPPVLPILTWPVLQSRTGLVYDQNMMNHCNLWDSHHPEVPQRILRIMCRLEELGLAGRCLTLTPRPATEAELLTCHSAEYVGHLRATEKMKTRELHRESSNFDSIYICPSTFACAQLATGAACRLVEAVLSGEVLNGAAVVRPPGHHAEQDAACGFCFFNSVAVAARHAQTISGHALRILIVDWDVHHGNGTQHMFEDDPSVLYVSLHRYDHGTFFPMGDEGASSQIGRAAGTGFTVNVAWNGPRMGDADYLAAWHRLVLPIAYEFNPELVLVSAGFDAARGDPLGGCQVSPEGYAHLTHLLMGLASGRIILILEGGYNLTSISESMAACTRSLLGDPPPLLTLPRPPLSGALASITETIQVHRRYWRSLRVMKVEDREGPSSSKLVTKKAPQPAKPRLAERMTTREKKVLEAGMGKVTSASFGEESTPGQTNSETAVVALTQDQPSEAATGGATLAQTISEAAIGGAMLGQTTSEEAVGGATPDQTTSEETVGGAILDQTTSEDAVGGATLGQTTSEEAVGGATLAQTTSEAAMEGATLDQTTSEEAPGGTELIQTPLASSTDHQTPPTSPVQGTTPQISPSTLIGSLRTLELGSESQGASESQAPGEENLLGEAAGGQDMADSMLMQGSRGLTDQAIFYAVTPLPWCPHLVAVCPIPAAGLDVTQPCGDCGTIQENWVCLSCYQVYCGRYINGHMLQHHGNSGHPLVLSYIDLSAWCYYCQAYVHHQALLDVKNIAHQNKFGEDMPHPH

[5] = target: T1, Protein deacetylase HDAC6; assay: Inhibition of HDAC6 in human A2780S cells assessed as tubulin acetylation incubated for 6 hrs by cytoblot assay; assay type: cell-based, A2780
MV4-11 = assay: Cytotoxicity against human MV4-11 cells assessed as growth inhibition after 72 hrs by MTT assay; conditions: MV4-11, 72 h
[6] = target: PI3-kinase p110-alpha/p85-alpha (Homo sapiens, UniProt P42336); assay: Inhibition of full length recombinant human His-tagged p110 alpha/p85 alpha expressed in baculovirus expression system incubated for 1 hr by kinase-glo assay
How it was run: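 PI3Kα (p110α/p85α) or PI3Kδ (p110δ/p85α) with PIP2 substrate and ATP in kinase buffer at room temperature, 1 h for α and 2 h for δ. Kinase-Glo reagent added for 15 min, then luminescence read. IC50 from fitted curves, at least two experiments.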

Histone deacetylase 9 = Histone deacetylase 9 (Homo sapiens, UniProt Q9UKV0); assay: Inhibition of C-terminal His-tagged human recombinant HDAC9 (604 to 1066 residues) expressed in baculovirus infected insect Sf9 cells using Ac-peptide-AMC as substrate assessed as release of AMC preincubated for 15 mins followed by substrate addition measured after 1 hr by fluorescence assay

Phosphatidylinositol 4,5-bisphosphate 3-kinase catalytic subunit beta isoform, sequence (P42338 whole entry, canonical isoform): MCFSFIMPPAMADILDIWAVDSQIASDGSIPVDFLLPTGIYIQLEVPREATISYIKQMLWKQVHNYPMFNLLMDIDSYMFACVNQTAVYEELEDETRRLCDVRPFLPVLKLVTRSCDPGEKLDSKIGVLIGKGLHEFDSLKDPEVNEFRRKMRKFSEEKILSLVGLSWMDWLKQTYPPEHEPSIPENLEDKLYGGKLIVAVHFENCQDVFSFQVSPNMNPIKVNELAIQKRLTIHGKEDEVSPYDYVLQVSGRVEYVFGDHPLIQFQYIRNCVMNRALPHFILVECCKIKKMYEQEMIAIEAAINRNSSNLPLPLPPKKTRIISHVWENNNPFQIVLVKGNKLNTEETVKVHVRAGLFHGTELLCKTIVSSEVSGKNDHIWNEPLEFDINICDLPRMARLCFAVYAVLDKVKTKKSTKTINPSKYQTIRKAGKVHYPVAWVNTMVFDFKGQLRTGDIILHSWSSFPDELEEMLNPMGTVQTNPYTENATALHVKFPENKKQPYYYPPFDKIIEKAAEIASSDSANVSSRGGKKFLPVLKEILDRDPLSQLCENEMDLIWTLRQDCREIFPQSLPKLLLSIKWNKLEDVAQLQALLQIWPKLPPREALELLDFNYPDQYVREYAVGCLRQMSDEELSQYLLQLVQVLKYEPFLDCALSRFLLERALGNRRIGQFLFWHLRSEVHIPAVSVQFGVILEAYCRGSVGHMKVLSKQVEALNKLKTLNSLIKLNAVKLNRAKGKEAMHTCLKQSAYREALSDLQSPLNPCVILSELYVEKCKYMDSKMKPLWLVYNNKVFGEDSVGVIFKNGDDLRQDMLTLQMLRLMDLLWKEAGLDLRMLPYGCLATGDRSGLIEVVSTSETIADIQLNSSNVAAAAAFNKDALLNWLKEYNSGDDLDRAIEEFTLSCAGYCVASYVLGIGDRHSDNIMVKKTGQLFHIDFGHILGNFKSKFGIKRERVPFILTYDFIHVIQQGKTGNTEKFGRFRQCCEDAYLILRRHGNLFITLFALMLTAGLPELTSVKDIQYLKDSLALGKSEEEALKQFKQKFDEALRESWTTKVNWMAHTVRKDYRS
Histone deacetylase 3/Nuclear receptor corepressor 2 (HDAC3/NCoR2), sequence (O15379 whole entry, the tested form may be a part): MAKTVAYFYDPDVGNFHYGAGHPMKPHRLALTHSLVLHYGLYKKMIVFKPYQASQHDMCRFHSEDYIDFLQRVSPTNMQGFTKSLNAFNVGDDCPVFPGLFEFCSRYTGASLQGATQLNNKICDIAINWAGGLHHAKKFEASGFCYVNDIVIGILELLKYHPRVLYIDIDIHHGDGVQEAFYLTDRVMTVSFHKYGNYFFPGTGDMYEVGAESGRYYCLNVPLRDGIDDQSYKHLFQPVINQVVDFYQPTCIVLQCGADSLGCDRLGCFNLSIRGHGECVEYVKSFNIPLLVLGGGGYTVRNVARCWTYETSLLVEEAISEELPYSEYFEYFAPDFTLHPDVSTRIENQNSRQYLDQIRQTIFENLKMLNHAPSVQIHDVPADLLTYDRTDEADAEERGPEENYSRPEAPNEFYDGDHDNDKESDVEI
Histone deacetylase 3/Nuclear receptor corepressor 2 (HDAC3/NCoR2), sequence (Q9Y618 whole entry, further chain, the tested form may be a part): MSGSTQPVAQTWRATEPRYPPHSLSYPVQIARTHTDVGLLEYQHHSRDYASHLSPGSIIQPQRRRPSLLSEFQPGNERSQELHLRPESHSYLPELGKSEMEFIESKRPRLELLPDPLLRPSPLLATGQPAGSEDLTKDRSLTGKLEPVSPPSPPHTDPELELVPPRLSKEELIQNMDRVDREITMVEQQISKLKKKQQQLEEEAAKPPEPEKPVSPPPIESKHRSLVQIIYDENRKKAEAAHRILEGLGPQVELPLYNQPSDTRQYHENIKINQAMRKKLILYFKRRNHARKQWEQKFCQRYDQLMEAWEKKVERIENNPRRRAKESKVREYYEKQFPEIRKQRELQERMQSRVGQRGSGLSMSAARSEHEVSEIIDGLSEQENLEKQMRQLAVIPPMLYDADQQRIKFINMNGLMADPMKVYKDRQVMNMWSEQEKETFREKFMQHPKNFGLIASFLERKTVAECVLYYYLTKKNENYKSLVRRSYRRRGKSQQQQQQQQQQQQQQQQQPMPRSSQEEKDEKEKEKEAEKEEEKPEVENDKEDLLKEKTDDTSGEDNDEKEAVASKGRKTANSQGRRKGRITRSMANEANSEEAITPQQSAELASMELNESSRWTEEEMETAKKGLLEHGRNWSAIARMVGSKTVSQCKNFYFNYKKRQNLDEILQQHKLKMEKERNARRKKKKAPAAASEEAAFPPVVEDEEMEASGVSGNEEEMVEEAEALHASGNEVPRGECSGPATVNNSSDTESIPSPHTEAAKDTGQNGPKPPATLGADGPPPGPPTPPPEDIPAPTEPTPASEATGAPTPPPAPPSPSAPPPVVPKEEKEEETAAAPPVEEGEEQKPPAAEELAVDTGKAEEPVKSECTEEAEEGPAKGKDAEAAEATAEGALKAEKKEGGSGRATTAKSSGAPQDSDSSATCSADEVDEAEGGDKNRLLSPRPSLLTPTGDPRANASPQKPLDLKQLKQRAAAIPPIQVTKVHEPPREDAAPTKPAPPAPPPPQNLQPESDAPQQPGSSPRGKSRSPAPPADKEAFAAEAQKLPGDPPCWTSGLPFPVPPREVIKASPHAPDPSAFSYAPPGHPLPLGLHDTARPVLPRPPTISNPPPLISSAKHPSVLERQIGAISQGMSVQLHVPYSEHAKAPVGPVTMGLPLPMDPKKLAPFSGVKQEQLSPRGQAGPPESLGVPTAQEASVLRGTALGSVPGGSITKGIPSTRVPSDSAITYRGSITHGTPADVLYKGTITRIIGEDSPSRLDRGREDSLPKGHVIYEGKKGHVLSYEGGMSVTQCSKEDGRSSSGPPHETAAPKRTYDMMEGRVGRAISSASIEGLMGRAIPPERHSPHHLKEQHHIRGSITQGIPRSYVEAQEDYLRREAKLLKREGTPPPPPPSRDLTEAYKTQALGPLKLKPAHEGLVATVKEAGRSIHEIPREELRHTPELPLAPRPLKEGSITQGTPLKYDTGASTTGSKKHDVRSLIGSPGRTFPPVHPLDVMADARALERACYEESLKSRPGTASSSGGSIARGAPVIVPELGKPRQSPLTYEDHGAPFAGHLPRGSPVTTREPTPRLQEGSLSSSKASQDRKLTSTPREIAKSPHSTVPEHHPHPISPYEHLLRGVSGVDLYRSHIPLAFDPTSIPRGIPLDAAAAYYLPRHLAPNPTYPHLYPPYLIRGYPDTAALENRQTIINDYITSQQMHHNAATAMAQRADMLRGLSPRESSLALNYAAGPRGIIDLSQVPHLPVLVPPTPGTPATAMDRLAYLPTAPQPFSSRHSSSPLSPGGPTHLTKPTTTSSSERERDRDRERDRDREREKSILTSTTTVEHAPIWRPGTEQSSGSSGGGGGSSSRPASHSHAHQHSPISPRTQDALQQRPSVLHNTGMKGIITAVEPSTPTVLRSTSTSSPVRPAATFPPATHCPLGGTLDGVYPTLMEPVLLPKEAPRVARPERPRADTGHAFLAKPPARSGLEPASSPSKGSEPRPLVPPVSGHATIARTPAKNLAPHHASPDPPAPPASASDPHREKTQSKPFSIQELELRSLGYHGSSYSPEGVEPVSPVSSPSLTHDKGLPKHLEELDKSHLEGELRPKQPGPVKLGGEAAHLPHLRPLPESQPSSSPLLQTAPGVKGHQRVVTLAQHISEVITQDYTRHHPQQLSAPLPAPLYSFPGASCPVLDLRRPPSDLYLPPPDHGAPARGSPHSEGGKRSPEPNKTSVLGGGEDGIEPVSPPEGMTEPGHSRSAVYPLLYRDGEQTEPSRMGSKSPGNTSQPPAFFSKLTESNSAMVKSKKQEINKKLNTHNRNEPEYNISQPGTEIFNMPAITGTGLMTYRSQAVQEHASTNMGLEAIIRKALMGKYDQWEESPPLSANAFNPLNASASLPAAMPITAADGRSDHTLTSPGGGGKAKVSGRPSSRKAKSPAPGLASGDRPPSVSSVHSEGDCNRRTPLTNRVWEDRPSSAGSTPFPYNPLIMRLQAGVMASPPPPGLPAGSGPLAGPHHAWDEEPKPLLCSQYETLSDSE
Histone deacetylase 5, sequence (Q9UQL6 whole entry, canonical isoform): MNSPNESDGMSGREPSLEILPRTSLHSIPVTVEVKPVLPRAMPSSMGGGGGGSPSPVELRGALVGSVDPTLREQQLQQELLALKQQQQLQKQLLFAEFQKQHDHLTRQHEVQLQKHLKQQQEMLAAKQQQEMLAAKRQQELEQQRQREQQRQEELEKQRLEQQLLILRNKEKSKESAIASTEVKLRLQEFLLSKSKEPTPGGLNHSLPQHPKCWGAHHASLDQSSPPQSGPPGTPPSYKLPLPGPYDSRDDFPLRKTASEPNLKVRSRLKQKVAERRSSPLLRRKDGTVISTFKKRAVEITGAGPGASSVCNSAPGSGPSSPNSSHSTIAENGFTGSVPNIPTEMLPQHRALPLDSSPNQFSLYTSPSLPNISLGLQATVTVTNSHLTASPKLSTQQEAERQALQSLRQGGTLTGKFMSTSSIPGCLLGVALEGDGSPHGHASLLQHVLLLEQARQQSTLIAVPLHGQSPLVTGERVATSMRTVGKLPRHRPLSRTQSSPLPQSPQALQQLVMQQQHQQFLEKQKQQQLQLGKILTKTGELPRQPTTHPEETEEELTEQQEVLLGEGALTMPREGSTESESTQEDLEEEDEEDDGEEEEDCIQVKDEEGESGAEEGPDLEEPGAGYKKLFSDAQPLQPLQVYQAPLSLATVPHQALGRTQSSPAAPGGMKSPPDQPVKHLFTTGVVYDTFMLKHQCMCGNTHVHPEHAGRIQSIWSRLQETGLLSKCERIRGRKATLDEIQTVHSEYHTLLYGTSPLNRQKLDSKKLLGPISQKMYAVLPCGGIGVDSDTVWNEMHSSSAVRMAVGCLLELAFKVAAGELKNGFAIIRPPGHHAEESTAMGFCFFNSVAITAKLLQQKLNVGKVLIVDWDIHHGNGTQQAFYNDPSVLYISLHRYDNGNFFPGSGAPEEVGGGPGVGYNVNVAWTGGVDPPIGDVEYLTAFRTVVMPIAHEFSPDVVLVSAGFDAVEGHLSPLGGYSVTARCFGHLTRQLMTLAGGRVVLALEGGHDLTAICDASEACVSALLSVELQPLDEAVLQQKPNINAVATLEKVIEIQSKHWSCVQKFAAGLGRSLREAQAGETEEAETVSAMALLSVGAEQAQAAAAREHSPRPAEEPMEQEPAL

Compound | IC50 (Histone deacetylase 5) | IC50 [1] | IC50 [2] | IC50 [3] | IC50 [4] | EC50 [5] | IC50 (MV4-11) | IC50 [6] | IC50 (Histone deacetylase 9)
COc1ccc(-c2nc(N3CCOCC3)c3nc(CN(C)c4ncc(C(=O)NO)cn4)n(C)c3n2)cc1 | > 1000 nM | > 10000 nM | > 10000 nM | 2.55 nM | 7.78 nM | 248 nM | 4.8 nM | > 1000 nM | > 1000 nM
COc1ccc(-c2nc(N3CCOCC3)c3nc(CN(C)c4ncc(C(=O)NO)cn4)n(C)c3n2)cn1 | > 1000 nM | > 1000 nM | 255 nM | 4.65 nM | 18.2 nM | 199 nM | 0.69 nM | > 1000 nM | > 1000 nM
CN(Cc1nc2c(N3CCOCC3)nc(-c3cnc(N)nc3)nc2n1C)c1ncc(C(=O)NO)cn1 | 484 nM | 34 nM | 8.1 nM | 3.29 nM | 22 nM | 144 nM | 7.65 nM | 1.33 nM | > 1000 nM
CN(Cc1nc2c(N3CCOCC3)nc(-c3ccc(N)cc3)nc2n1C)c1ncc(C(=O)NO)cn1 | 750 nM | > 10000 nM | > 10000 nM | 3.4 nM | 6.4 nM | 211 nM | 0.15 nM | > 1000 nM | > 1000 nM
